Screening results deposited in PubChem by several laboratories.
Compounds with a hit are over-represented: about 3.5% of the library has one in this group of screens.
AHR activator: activates the human aryl hydrocarbon receptor. P35869. activation, % at 5 µM. AHR-responsive luciferase reporter cells, luminescence. AID 2796. 320,000 tested, 2.5% active; in the data active = activation above about 47%
STAT3 activator: increases IL-6 driven STAT3 reporter signal | 190,000 tested, 0.91% active | U3A cells, IL-6 STAT3-luciferase reporter, luminescence; 100% = signal with IL-6 EC80 alone | activation (% of control), % at 5.6 µM | AID 871;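 active = activation above the screen-wide mean of compound activation plus 3 SD, cut at about 130% in these data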
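Material: human STAT1-deficient U3A cells with stable STAT3-luciferase reporter / Probe or stimulus: IL-6 stimulus at 33 ng/mL final / Schedule: 1 h compound pre-exposure, 6 h IL-6 stimulation, 37 °C / Technique: luminescence / Read-out basis: percent of IL-6-only median luminescence / Control set: IL-6-only high control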
FXIa inh 1536: blocks human coagulation factor XIa protease activity; purified FXIa, Boc-Glu-Ala-Arg-AMC fluorogenic substrate; 220,000 tested, 0.14% active; AID 798; inhibition, % at 5 µM;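 active = inhibition of at least 40%; inactive = inhibition below 40%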;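 also: fluorescence of freed AMC excited at 355 nm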
KLK5 inh: kallikrein 5 (human) inhibition | Q9Y337 | recombinant hK5, fluorogenic AMC substrate cleavage | inhibition, % at 5 µM | 210,000 tested, 0.59% active;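 active = inhibition of 40% or more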
thrombin 1536: inhibitors of human thrombin. P00734. alpha-thrombin, Boc-VPR-AMC fluorogenic substrate cleavage. inhibition, % at 5 µM. 220,000 tested, 0.26% active;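 active = inhibition at or above 40%; inactive = inhibition below 40%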
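Material: Human alpha-thrombin protein | Buffer or medium: pH 7.5 Tris-saline with Tween 20 | Reagent: Boc-VPR-AMC substrate, 15 µM final | Schedule: Reaction at ambient temperature | Detection: AMC fluorescence at 355 nm excitation and 460 nm emission | Evaluation: Percent inhibition scaled between no-compound controls and no-enzyme blanks | Controls: no-compound enzyme wells and no-enzyme blanks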
FXIIa inh 1536: inhibitors of human coagulation factor XIIa. P00748. purified FXIIa, Boc-QGR-AMC fluorogenic substrate, 2 h. inhibition, % at 5 µM. 220,000 tested, 0.3% active; in the data active = inhibition above about 40%
A number is an active result; 0 = inactive; - = no result given.

SMILES	AHR activator	STAT3 activator	FXIa inh 1536	KLK5 inh	thrombin 1536	FXIIa inh 1536
O=C(/C(=C/O)N=Nc1cccc(C(F)(F)F)c1)c1ccccc1	75	0	0	0	0	0
O=C(Nc1ccc(S(=O)(=O)Nc2cnc3ccccc3n2)cc1)c1ccc(Cl)c([N+](=O)[O-])c1	0	-	-	-	-	-
O=C(CN1CCN(c2ccc(O)cc2)CC1)Nc1ccccc1C(=O)NCCc1ccccc1	74	-	-	-	-	-
COc1ccccc1NC(=O)Nc1nnc(C(C)c2ccccc2)s1 (stereo unspecified)	0	-	-	-	-	-
CNc1nc(C)nc(N/N=C/c2ccccc2)n1	0	0	0	0	0	0
CCOC(=O)c1c(C)[nH]c(C(=O)OCc2ccc([N+](=O)[O-])cc2)c1C	53	-	-	-	-	-
CN(C)C(=O)COC(=O)c1ccccc1OCC(=O)Nc1ccc(SC(F)F)cc1	0	0	0	0	0	0
CCN(C[C@H]1N[C@@](CC)(C(=O)OC)[C@H]2C(=O)N(C)C(=O)[C@@H]12)C(=O)COC	0	-	-	-	-	-
O=S(=O)(Nc1ccc(-c2nc3cccnc3s2)cc1)c1ccc(Cl)s1	69	0	0	0	0	0
COc1ccc(/C=N/OCC(=O)N=Nc2c(O)[nH]c3ccc(Br)cc23)cc1OC	78	0	0	0	0	0
CCSc1ncc(/C=N/Nc2ccc([N+](=O)[O-])cc2)n1C	0	0	0	0	0	0
CC[C@@]1(C(=O)OC)N[C@H](CN(C)S(=O)(=O)c2ccc(C(F)(F)F)cc2)[C@@H]2C(=O)N(C)C(=O)[C@@H]21	0	-	-	-	-	-
CNC(=O)c1cc(Nc2nnc(C)c3ccccc23)ccc1OC	59.3	0	0	0	0	0
CC(Sc1nnnn1-c1ccccc1)C(=O)Nc1ccc(Cl)cn1 (stereo unspecified)	0	0	0	51	0	0
CCOc1ccc(N(CC(=O)Nc2ccc(C)c(C)c2)S(C)(=O)=O)cc1	52	-	-	-	-	-
COc1cc(/C=N/NC(=O)c2cc(C)oc2C)cc(OC)c1OC	0	0	0	0	0	0
Cn1nccc1C(=O)N1CCN(S(=O)(=O)c2ccc(Br)s2)CC1	0	-	-	-	-	-
C=CCc1cccc(/C=N/NC(=O)CCC(=O)Nc2ccc(F)cc2)c1O	0	0	0	0	0	0
Cc1ccc(C)c(C(C)NC(=O)c2ccc(Br)o2)c1 (stereo unspecified)	0	0	0	0	0	0
Cn1ncc(Cl)c1C(=O)Nc1nc2ccc(Cl)cc2s1	59.6	0	0	0	0	0
CC(C)n1c(-c2ccco2)csc1=Nc1cccnc1	0	135	0	0	0	0
C=C(C)C(COc1c2occc2cc2ccc(=O)oc12)OC(C)(C)C(O)COc1c2occc2cc2ccc(=O)oc12 (stereo unspecified)	77.6	-	-	-	-	-
Cc1cccc(-c2nc3ccccc3c(=O)n2NC(=O)c2cccs2)c1	0	0	0	0	0	0
COC(=O)C1CN(C(=O)c2cccc(OC(F)F)c2)c2ccccc2O1 (stereo unspecified)	49.2	-	-	-	-	-
Cc1ccc(/C=N/NC(=O)c2csc(C)c2)o1	0	0	0	0	0	0
SMILES	AHR activator	STAT3 activator	FXIa inh 1536	KLK5 inh	thrombin 1536	FXIIa inh 1536
COc1cc(NC(=O)c2cc3ccccc3cc2O)c(OC)cc1Cl	52	-	0	0	0	0
COc1ccc(S(=O)(=O)N(C)CC(=O)Nc2ccc(C(F)(F)F)cc2)cc1Cl	0	0	0	0	0	0
c1ccc(-n2cnc3cc(NCc4ccco4)ccc32)cc1	0	0	0	0	0	0
O=C(CSc1nnc(-c2ccc(Cl)cc2)n1Cc1ccco1)c1cccs1	87.3	0	0	0	0	0
O=C(Nc1cccc(-n2cnnn2)c1)c1ccncc1	0	-	-	-	-	-
Cc1sc2ncnc(OCC(=O)NC3CCS(=O)(=O)C3)c2c1C (stereo unspecified)	0	-	0	103	0	0
Cc1ccc(Cn2c(O)c(N=O)c3ccccc32)cc1	0	0	0	0	0	0
CCOc1ccc(NC(=O)CCC(=O)NNC(=O)c2ccc(Br)o2)cc1	0	-	-	-	-	-
CCC1CCCCN1CCCNC(=O)CCC(=O)N1CC(C)Oc2ccccc21 (stereo unspecified)	0	-	-	-	-	-
Cc1ccc(Nc2nc(N)c([N+](=O)[O-])c(NCc3ccco3)n2)cc1C	64	0	0	0	0	0
S=c1nc(-c2ccccc2)[nH]c2ccc(Br)cc12	53	-	0	0	0	0
COc1ccccc1-n1c(SCc2cc(=O)oc3cc(O)ccc23)nc2ccccc2c1=O	0	0	0	0	0	0
O=C(Nc1ccccc1F)c1oc2ccccc2c1NC(=O)C1CC1	57	-	-	-	-	-
COc1ccc(/C=C2\SC(N3CCCCC3)=NC2=O)cc1	49	-	-	-	-	-
O=C(NCCCn1ccnc1)c1ccc(Cl)cc1	0	-	0	0	0	0
O=S(=O)(c1ccccc1C(F)(F)F)N1CCOCC1	0	0	0	0	0	0
C#CCOCCOCCOCCNc1nc(N2CCN(C(=O)[C@H](Cc3cc4ccccc4[nH]3)n3cc([C@@H](N)Cc4ccc(O)cc4)nn3)CC2)nc(N2CCN(C(=O)[C@H](Cc3cc4ccccc4[nH]3)n3cc([C@@H](N)CC(C)C)nn3)CC2)n1	-	-	0	0	0	0
COc1ccc(S(=O)(=O)N2CCOCC2)cc1NC(=O)Cc1coc2cc(C)c(C)cc12	0	-	-	-	-	-
O=C(NCCCn1ccnc1)c1ccc(Cl)c(Cl)c1	51	-	-	-	-	-
COC(=O)CS(=O)(=O)c1nnc([C@H](Cc2ccccc2)NC(=O)OC(C)(C)C)o1	0	0	0	0	0	42
COc1ccc(C(C)(C)C)cc1NC(=O)CNc1cccc2ccccc12	0	136	0	0	0	0
CN(C)/C=C(\C#N)C(=O)N/N=C/c1ccccc1	0	0	0	0	0	0
Cc1c(NS(=O)(=O)c2cc(C(=O)NCc3cccnc3)cc(Cl)c2Cl)c(=O)n(-c2ccccc2)n1C	59.6	-	-	-	-	-
COc1ccc(-c2cc(C(=O)Nc3ccc(S(=O)(=O)Nc4onc(C)c4C)cc3)c3ccccc3n2)cc1	0	-	0	0	0	0
Cc1ccc([N+](=O)[O-])cc1NC(=O)c1cccs1	0	0	0	0	0	0
SMILES	AHR activator	STAT3 activator	FXIa inh 1536	KLK5 inh	thrombin 1536	FXIIa inh 1536
O=C(Cn1[nH]c(=O)c2ccccc2c1=O)Nc1cccc(S(=O)(=O)N2CCCCCC2)c1	0	0	51.7	0	0	-
Cc1nc2ccc(S(=O)(=O)Nc3cccc(-c4nc5cccnc5s4)c3)cc2s1	0	0	0	0	0	0
COCCn1c(SCC(=O)c2c[nH]c3ccccc23)nnc1-c1ccncc1	0	136	0	0	0	0
CCc1ccc2c(c1)C(c1ccc([N+](=O)[O-])cc1)=NNC(c1ccc(C)cc1)=N2	0	0	0	0	0	0
CCCCOC(=O)Sc1nc2ccccc2o1	0	0	0	0	46	0
CCCCNc1nnc(SCC(=O)c2c(N)n(C3CC3)c(=O)[nH]c2=O)s1	0	-	-	-	-	-
COC(=O)c1nc(-c2ccccc2)oc1N1CCOCC1	0	0	0	0	0	0
CC(C)(C)c1ccc(C(=O)Cn2nc(C(=O)O)c3ccccc3c2=O)cc1	0	-	0	44	0	0
